V1aR counter = counter-screen for oxytocin receptor agonists: human V1a receptor agonists. CHO-V1R cells, Fluo-8 calcium fluorescence, agonist mode; 0% DMSO, 100% 3 nM vasopressin. activation, % at 3 µM. 320,000 compounds, 0.25% hits. AID 2797;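 active = activation above the mean activation of all tested compounds plus 3 SD, per screening run, cut at about 20% in these data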;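 also: signal is peak over basal fluorescence ratio across a 100 second FLIPR read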
Target sequence (P37288 whole entry, looked up): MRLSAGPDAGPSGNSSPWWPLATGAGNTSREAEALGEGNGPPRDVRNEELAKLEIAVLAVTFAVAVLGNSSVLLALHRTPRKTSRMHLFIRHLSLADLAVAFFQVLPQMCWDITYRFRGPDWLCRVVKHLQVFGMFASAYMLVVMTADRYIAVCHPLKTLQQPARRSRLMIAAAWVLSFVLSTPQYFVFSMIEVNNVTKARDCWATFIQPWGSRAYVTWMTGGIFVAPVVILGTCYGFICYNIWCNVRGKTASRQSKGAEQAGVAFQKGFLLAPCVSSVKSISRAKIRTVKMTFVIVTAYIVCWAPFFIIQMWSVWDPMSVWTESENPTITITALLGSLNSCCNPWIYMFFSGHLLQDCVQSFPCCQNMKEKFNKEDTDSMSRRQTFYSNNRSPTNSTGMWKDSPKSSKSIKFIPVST
OXTR potentiate = potentiates the human oxytocin receptor response. activation, % at 3 µM. 320,000 compounds, 0.061% hits. CHO-OTR cells, Fluo-8 calcium fluorescence, potentiator mode; 0% = oxytocin EC15, 100% = EC100. AID 2445;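 active = activation above that plate's cutoff, the mean activation of tested compounds plus 3 SD, cut at about 6.6% in these data, passing the limit was not always enough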;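 also: 100% uses oxytocin at 75 nM as the full agonist control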
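test system = CHO-OTR cells, human receptor | compound = single-point 3.0 µM | schedule = 6 min compound pre-incubation at room temperature, 100 s kinetic read | signal = Fluo-8 no-wash calcium dye fluorescence, excitation 470-495 nm, emission 515-575 nm | repeats = single well per compound, singlicate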
OXTR agonist = human OXTR agonism | CHO-OTR cells, Fluo-8 calcium fluorescence; normalized: DMSO 0%, oxytocin 100% | P30559 | AID 2435 | 320,000 compounds, 0.32% hits | activation, % at 3 µM;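 active = activation above the mean of all tested compounds plus 3 SD, cutoff set per screening run, cut at about 20% in these data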;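 also: peak over basal fluorescence ratio from a 100 s FLIPR kinetic read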
TAAR1 agonist = agonists of human TAAR1; Q96RJ0; CHO RD-HGA16 TAAR1, Fluo-8 calcium fluorescence; vehicle wells 0%, saturating PEA agonist 100%; activation, % at 3 µM; 360,000 compounds, 0.99% hits;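 active = activation above the mean activation of all test compounds in the run plus 3 SD, cut at about 38% in these data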
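Test system: RD-HGA16 (CHO) cells co-expressing Gα16 and hTAAR1 | Doses: Single dose, 3 µM | Schedule: 17-24 h seeding, 75 min 37 °C dye, 30 min RT | Evaluation: % activation from peak over basal fluorescence ratio, DMSO-to-PEA scaled | Technique: Kinetic Fluo-8 calcium fluorescence | Benchmarks: Low control DMSO, high control PEA (EC100)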
TAAR1 antag = human TAAR1 antagonism | CHO RD-HGA16 TAAR1, Fluo-8 calcium fluorescence, antagonist | inhibition, % at 3 µM | Q96RJ0 | 360,000 compounds, 1.5% hits | AID 624466;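 active = inhibition above a per-plate cutoff, the mean inhibition of test compounds on that plate plus 3 SD, cut at about 49% in these data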;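 also: 0% = DMSO plus EC80 beta-PEA response and 100% = DMSO alone without agonist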
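System: CHO RD-HGA16 cells bearing hTAAR1. Reagent: EC80 β-phenethylamine stimulus. Schedule: seeding 17-24 h prior, 75-min 37 °C, 30-min RT dye loading. Signal: Fluo-8 intracellular calcium dye fluorescence, real-time kinetic reads. Read-out: % inhibition from peak post-agonist over basal fluorescence ratio. Benchmarks: vehicle wells and EC80 agonist wells. Replicates: n of 1.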
nonsel antag count = counter-screen for TAAR1 antagonists: nonselective antagonists. shares compounds with TAAR1 antag. 2,400 compounds, 77% hits. AID 651780. inhibition, % at 3 µM. counterscreen cell line, calcium fluorescence, antagonist mode; in the data active = inhibition above about 22%;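 also: CHO-Ga16 host cells stimulated with ATP at an EC80 level; 0% = agonist EC80 plus vehicle and 100% = vehicle without agonist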
TAAR1 antag conf = confirmation of human TAAR1 antagonists; shares compounds with TAAR1 antag; TAAR1-expressing cells, fluorescence antagonist read-out; inhibition, % at 3 µM; 2,400 compounds, 40% hits; in the data active = inhibition above about 49%;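 also: CHO-Ga16 host cells challenged with agonist PEA near its EC80; 0% = agonist at EC80 plus vehicle and 100% = vehicle with no agonist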
Ga16 ag counter = nonselective Ga16 agonism, counter-screen; AID 651953; activation, % at 3 µM; shares compounds with TAAR1 antag; Ga16-expressing cells, calcium fluorescence, agonist counterscreen; 2,400 compounds, 18% hits; in the data active = activation above about 12%;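 also: 0% = vehicle wells and 100% = saturating stimulus response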
TAAR1 ag count = counter-screen for human TAAR1 antagonists: TAAR1 agonists; shares compounds with TAAR1 antag; 2,400 compounds, 2% hits; AID 651955; activation, % at 3 µM; hTAAR1 cell line, fluorescence activation, agonist mode; in the data active = activation above about 37%;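 also: CHO cells stably expressing TAAR1 with calcium dye readout; 0% = DMSO vehicle and 100% = full agonist response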
* marks the source's active call; other numbers are inactive results. Only some compounds are listed: those with a hit (about 2.3% of all), similar ones and a draw of the others.

What do the screens show for `COc1ccccc1-c1nc(C(=O)NCC2CCCO2)cc2c1[nH]c1ccccc12` (configuration not stated)?
V1aR counter: 0.3; OXTR potentiate: -7.7; OXTR agonist: 2.4

How did COC(=O)C1=C(C)N(C)C(=NCc2ccc(OC)cc2)NC1c1ccc(Cl)cc1 (configuration not stated) do in these assays?
TAAR1 agonist: 6.5; TAAR1 antag: -10.7

Results for COc1ccc(-c2[nH]c3ccccc3c2SCCNC(=O)c2ccccc2)cc1 ?
V1aR counter: -0.1; OXTR potentiate: -7.2; OXTR agonist: -0.3; TAAR1 agonist: 1.8; TAAR1 antag: 70.2*; nonsel antag count: 23.0*; TAAR1 antag conf: 41.2; Ga16 ag counter: 4.6; TAAR1 ag count: 5.2

How did Cc1cc(OCC(=O)Nc2ccc(N3CCN(C(=O)c4ccco4)CC3)cc2)cc(C)c1Cl do in these assays?
V1aR counter: 6.9; OXTR potentiate: -2.9; OXTR agonist: 4.4; TAAR1 agonist: 34.2; TAAR1 antag: 85.7*; nonsel antag count: 50.7*; TAAR1 antag conf: 71.4*; Ga16 ag counter: 17.7*; TAAR1 ag count: 17.5

Results for Cc1cc(C)c(CN2CCN(C(=O)Cn3cnc4c(NCc5ccccc5)ncnc43)CC2)c(C)c1 ?
TAAR1 agonist: -1.7; TAAR1 antag: -9.0

How did COc1ccccc1CN(Cc1nc2ccccc2c(=O)[nH]1)S(=O)(=O)c1ccc2ccccc2c1 do in these assays?
V1aR counter: 1.8; OXTR potentiate: -15.7; OXTR agonist: -0.2; TAAR1 agonist: 7.3; TAAR1 antag: 70.3*; nonsel antag count: 25.5*; TAAR1 antag conf: 55.7*; Ga16 ag counter: 7.4; TAAR1 ag count: 9.6

Results for COc1ccc(Cl)c(-c2cc(C(=O)NCc3ccc(C(F)(F)F)cc3)[nH]n2)c1 ?
TAAR1 agonist: 22.1; TAAR1 antag: 62.8*; nonsel antag count: 31.9*; TAAR1 antag conf: 47.7; Ga16 ag counter: 18.7*; TAAR1 ag count: 35.3

How did COc1ccc(C)cc1N(CC(=O)NCCSCc1cccc(Cl)c1)S(C)(=O)=O do in these assays?
V1aR counter: 1.1; OXTR potentiate: -3.1; OXTR agonist: 0.6; TAAR1 agonist: 3.9; TAAR1 antag: 19.8

Results for COc1ccccc1/C=C/C(=O)NC(=S)NC(C)C ?
V1aR counter: -1.1; OXTR potentiate: -8.1; OXTR agonist: -1.8; TAAR1 agonist: 6.2; TAAR1 antag: 59.1*; nonsel antag count: 18.7; TAAR1 antag conf: 44.4; Ga16 ag counter: 9.5; TAAR1 ag count: 19.4

What do the screens show for `CCCNC(=O)C1CC2Cn3c(nc4ccccc43)C2N1C` (configuration not stated)?
V1aR counter: 1.0; OXTR potentiate: -3.0; OXTR agonist: -0.1; TAAR1 agonist: 10.3; TAAR1 antag: 12.1

What do the screens show for `CCCNC(=O)COC(=O)c1ccccc1OCC(=O)Nc1ccc(Br)cc1`?
V1aR counter: 0.3; OXTR potentiate: 7.3; OXTR agonist: -0.9; TAAR1 agonist: 1.1; TAAR1 antag: -12.8

Results for CSC(=Cc1ccc(C(=O)c2ccc(C)cc2)n1C)S(C)=O (configuration not stated) ?
TAAR1 agonist: 3.2; TAAR1 antag: 4.0

Results for CC(C)C(=O)N1CCN(c2ccc(NC(=O)COc3ccccc3[N+](=O)[O-])cc2)CC1 ?
V1aR counter: 13.4; OXTR potentiate: -34.1; OXTR agonist: 14.2; TAAR1 agonist: 31.3; TAAR1 antag: 72.8*; nonsel antag count: 55.3*; TAAR1 antag conf: 76.0*; Ga16 ag counter: 19.9*; TAAR1 ag count: 20.6

Compound activity as filed in PubChem BioAssay.
